From ChEMBL document CHEMBL3817843, “Understanding Oxadiazolothiazinone Biological Properties: Negative Inotropic Activity versus Cytochrome P450-Mediated Metabolism” (J Med Chem, 2016)
Blank lines part the entries; values can stand above or below the compound they belong to.

Key:
Cytochrome P450 1A2 = target: T1, Cytochrome P450 1A2 (Homo sapiens, UniProt P05177); test: Inhibition of CYP1A2 in human liver microsomes using phenacetin as substrate after 30 mins by LC-MS analysis
T1 sequence (P05177 whole entry): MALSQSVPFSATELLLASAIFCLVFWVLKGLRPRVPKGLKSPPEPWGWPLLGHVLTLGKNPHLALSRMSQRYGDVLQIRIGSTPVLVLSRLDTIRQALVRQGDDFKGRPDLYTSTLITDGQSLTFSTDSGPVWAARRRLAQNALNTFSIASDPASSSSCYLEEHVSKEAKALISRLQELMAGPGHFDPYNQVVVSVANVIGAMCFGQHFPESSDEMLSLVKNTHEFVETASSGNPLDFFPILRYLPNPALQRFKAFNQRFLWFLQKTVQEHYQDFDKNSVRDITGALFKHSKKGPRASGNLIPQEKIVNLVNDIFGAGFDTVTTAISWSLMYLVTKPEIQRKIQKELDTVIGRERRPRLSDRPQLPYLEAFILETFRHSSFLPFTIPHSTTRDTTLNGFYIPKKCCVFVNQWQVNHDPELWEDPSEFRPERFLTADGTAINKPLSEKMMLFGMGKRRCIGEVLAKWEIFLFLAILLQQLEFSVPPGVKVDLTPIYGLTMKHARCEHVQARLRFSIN

Cytochrome P450 2D6 = Cytochrome P450 2D6 (Homo sapiens, UniProt P10635); test: Inhibition of CYP2D6 in human liver microsomes using dextromethorphan as substrate after 10 mins by LC-MS analysis
Left cardiac atrium [1] = test: Negative inotropic activity in potassium depolarized guinea pig left atrium assessed as reduction in developed tension after 30 mins; type: functional; details: Cavia porcellus, 0.5 h
Outline: (§1)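 Guinea pig left atria electrically driven at 1 Hz. EC50 taken from log concentration−response curves by Litchfield and Wilcoxon probit analysis, n = 6−7. Not calculated when the maximum effect was below 50%.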

in vitro = details: human, liver microsomes
[2] = Relaxant activity in potassium depolarized guinea pig ileum longitudinal smooth muscle assessed as inhibition of calcium-induced contraction at 50 uM after 30 mins; type: functional, Cavia porcellus; set-up: scale not given: the % may be the effect or the level left
Cytochrome P450 2C19 = Cytochrome P450 2C19 (Homo sapiens, UniProt P33261); test: Inhibition of CYP2C19 in human liver microsomes using (S)-mephenytoin as substrate after 40 mins by LC-MS analysis
Cytochrome P450 2C9 = Cytochrome P450 2C9 (Homo sapiens, UniProt P11712); test: Inhibition of CYP2C9 in human liver microsomes using tolbutamide as substrate after 20 mins by LC-MS analysis
Liver microsome = test: Stability in human liver microsomes at 1 uM after 2 to 60 mins by LC-MS analysis in absence of NADPH
[3] = Relaxant activity in potassium depolarized guinea pig ileum longitudinal smooth muscle assessed as inhibition of calcium-induced contraction after 30 mins; type: functional, tissue-based; details: Cavia porcellus, 0.5 h
Cytochrome P450 3A4 [4] = target: T2, Cytochrome P450 3A4 (Homo sapiens, UniProt P08684); test: Inhibition of CYP3A4 in human liver microsomes using midazolam as substrate after 4 mins by LC-MS analysis
Left cardiac atrium [5] = test: Negative inotropic activity in potassium depolarized guinea pig left atrium assessed as reduction in developed tension at 10^-5 M after 30 mins; type: functional, Cavia porcellus; set-up: scale not given: the % may be the effect or the level left
Right cardiac atrium [6] = test: Negative chronotropic activity in potassium depolarized guinea pig right atrium assessed as reduction in atrial rate at 10^-6 M after 30 mins; type: functional, Cavia porcellus; set-up: scale not given: the % may be the effect or the level left
Aorta [7] = test: Vasorelaxant activity in potassium depolarized guinea pig aorta assessed as inhibition of calcium-induced contraction at 10^-4 M after 30 mins; type: functional, Cavia porcellus; set-up: scale not given: the % may be the effect or the level left
Outline: (§2)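 Guinea pig aortic strips depolarized with K+ (80 mM). Calcium-induced contraction measured; inhibition expressed as percent change from control, n = 3−5.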

Cytochrome P450 3A4 [8] = target: T2, Cytochrome P450 3A4; test: Inhibition of CYP3A4 in human liver microsomes using testosterone as substrate after 5 mins by LC-MS analysis
[9] = Half life in human liver microsomes assessed as CYP-mediated compound degradation at 1 uM by LC-MS analysis
Left cardiac atrium [10] = test: Negative inotropic activity in potassium depolarized guinea pig left atrium assessed as reduction in developed tension at 10^-4 M after 30 mins; type: functional, Cavia porcellus; set-up: scale not given: the % may be the effect or the level left
Left cardiac atrium [11] = test: Negative inotropic activity in potassium depolarized guinea pig left atrium assessed as reduction in developed tension at 10^-5 M; type: functional, Cavia porcellus; set-up: scale not given: the % may be the effect or the level left
Left cardiac atrium [12] = test: Negative inotropic activity in potassium depolarized guinea pig left atrium assessed as reduction in developed tension; type: functional; details: Cavia porcellus; outline: as §1
Aorta [13] = test: Vasorelaxant activity in potassium depolarized guinea pig aorta assessed as inhibition of calcium-induced contraction at 10^-6 M; type: functional, Cavia porcellus; set-up: scale not given: the % may be the effect or the level left
Outline: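 Guinea pig aortic strips depolarized with 80 mM K+, then contracted by calcium addition. The read-out is percent inhibition of the calcium-induced contraction, expressed as percent change from control, with n = 3–5.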

Right cardiac atrium [14] = test: Negative chronotropic activity in potassium depolarized guinea pig right atrium assessed as reduction in atrial rate at 10^-4 M after 30 mins; type: functional, Cavia porcellus; set-up: scale not given: the % may be the effect or the level left
Left cardiac atrium [15] = test: Negative inotropic activity in potassium depolarized guinea pig left atrium assessed as reduction in developed tension at 5 uM after 30 mins; type: functional, Cavia porcellus; set-up: scale not given: the % may be the effect or the level left
[16] = Relaxant activity in potassium depolarized guinea pig ileum longitudinal smooth muscle assessed as inhibition of calcium-induced contraction at 10^-4 M after 30 mins; type: functional, Cavia porcellus; set-up: scale not given: the % may be the effect or the level left
Right cardiac atrium [17] = test: Negative chronotropic activity in potassium depolarized guinea pig right atrium assessed as reduction in atrial rate at 50 uM after 30 mins; type: functional, Cavia porcellus; set-up: scale not given: the % may be the effect or the level left
Left cardiac atrium [18] = test: Negative inotropic activity in potassium depolarized guinea pig left atrium assessed as reduction in developed tension at 50 uM after 30 mins; type: functional, Cavia porcellus; set-up: scale not given: the % may be the effect or the level left
Aorta [19] = test: Vasorelaxant activity in potassium depolarized guinea pig aorta assessed as relaxation of calcium-induced contraction; type: functional, tissue-based; details: Cavia porcellus; outline: as §2
Aorta [20] = test: Vasorelaxant activity in potassium depolarized guinea pig aorta assessed as inhibition of calcium-induced contraction at 50 uM after 30 mins; type: functional, Cavia porcellus; set-up: scale not given: the % may be the effect or the level left; outline: as §2

T2 sequence (P08684 whole entry): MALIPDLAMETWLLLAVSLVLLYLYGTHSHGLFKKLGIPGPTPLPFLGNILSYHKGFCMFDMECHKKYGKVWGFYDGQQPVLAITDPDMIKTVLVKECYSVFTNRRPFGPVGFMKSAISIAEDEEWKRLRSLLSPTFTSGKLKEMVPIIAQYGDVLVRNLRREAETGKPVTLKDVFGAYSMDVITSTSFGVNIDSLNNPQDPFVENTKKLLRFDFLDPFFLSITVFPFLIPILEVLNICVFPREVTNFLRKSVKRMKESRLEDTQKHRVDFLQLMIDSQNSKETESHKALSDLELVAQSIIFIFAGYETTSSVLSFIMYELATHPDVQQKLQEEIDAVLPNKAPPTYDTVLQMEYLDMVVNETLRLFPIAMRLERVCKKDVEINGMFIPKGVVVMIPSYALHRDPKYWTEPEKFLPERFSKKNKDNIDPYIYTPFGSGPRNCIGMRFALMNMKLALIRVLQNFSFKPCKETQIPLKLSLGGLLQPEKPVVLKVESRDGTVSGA
Sequence of Cytochrome P450 2C19 (P33261 whole entry): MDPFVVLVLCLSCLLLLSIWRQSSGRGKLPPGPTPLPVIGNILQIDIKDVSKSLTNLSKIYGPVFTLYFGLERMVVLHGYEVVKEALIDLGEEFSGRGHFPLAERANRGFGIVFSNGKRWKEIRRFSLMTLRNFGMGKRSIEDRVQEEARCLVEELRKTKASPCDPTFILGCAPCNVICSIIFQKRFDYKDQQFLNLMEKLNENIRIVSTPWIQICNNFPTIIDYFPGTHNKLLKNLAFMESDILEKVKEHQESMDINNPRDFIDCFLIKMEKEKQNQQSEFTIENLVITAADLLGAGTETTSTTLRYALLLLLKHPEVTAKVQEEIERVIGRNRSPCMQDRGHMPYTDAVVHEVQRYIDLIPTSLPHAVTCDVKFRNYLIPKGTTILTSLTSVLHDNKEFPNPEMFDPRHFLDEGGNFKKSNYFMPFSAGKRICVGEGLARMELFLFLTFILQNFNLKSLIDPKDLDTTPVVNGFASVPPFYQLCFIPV
Sequence of Cytochrome P450 2D6 (P10635 whole entry): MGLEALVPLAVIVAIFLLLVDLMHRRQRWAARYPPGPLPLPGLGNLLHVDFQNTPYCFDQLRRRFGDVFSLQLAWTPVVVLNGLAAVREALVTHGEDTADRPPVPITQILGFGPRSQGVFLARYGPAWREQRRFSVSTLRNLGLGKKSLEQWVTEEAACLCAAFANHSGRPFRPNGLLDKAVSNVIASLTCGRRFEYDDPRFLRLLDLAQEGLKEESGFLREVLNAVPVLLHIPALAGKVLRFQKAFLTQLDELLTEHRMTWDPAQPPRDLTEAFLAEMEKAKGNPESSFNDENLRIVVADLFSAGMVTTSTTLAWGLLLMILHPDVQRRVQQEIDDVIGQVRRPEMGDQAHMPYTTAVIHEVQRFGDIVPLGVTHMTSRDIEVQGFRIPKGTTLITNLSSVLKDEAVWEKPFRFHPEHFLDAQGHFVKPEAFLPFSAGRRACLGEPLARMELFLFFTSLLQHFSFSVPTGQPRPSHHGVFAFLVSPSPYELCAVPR
Sequence of Cytochrome P450 2C9 (P11712 whole entry): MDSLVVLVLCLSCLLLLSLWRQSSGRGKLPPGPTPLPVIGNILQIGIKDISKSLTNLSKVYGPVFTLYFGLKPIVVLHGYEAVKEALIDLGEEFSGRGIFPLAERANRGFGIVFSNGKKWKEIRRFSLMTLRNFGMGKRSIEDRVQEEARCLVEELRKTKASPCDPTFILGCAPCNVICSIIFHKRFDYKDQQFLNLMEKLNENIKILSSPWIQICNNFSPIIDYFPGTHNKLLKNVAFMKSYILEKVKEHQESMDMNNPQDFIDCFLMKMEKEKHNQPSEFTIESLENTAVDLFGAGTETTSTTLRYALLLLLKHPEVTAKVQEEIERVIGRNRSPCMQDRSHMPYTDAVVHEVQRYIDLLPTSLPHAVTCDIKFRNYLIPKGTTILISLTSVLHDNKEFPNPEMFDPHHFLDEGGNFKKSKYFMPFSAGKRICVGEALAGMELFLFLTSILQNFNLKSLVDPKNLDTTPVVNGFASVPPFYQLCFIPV

Structure (SMILES): CC1=CSC(OC(C)C)(c2ccccc2)c2noc(=O)n21 (stereo unspecified)
EC50 (Left cardiac atrium [1]): 1.19 µM | Activity [2]: 97% | IC50 [3]: 4.82 µM | Activity (Left cardiac atrium [10]): 82% | Activity (Right cardiac atrium [6]): 25% | Activity (Aorta [7]): 39%

Structure (SMILES): COC(=O)C1=C(C)NC(C)=C(C(=O)OC)C1c1ccccc1[N+](=O)[O-] [NIFEDIPINE]
Activity (Left cardiac atrium [11]): 97% | EC50 (Left cardiac atrium [12]): 0.26 µM | Activity (Aorta [13]): 82%

Structure (SMILES): CC1=CSC(OCC2CCCCC2)(c2ccccc2)c2noc(=O)n21 (stereo unspecified)
EC50 (Left cardiac atrium [1]): 0.87 µM | Activity (Left cardiac atrium [10]): 56% | Activity (Right cardiac atrium [14]): 2% | Activity (Aorta [7]): 14%

Structure (SMILES): COc1ccc(CCN(C)CCCC(C#N)(c2ccc(OC)c(OC)c2)C(C)C)cc1OC (stereo unspecified)
Activity (Left cardiac atrium [11]): 84% | IC50 (Aorta [19]): 0.38 µM | EC50 (Left cardiac atrium [12]): 0.61 µM | Activity (Aorta [13]): 95%

Structure (SMILES): COc1cccc(C2(O)SC=C(C)n3c2noc3=O)c1 (stereo unspecified)
Activity (Right cardiac atrium [17]): 16% | EC50 (Left cardiac atrium [1]): 0.49 µM | Activity (Left cardiac atrium [18]): 86% | Activity (Aorta [20]): 10%

Structure (SMILES): O=c1onc2n1-c1ccccc1SC2(O)c1ccccc1 (stereo unspecified)
Activity (Right cardiac atrium [17]): 10% | EC50 (Left cardiac atrium [1]): 1.29 µM | Activity (Left cardiac atrium [18]): 97% | Activity (Aorta [7]): 21%

Continued by falling EC50 (Left cardiac atrium [1]), values first:

EC50 (Left cardiac atrium [1]): 0.48 µM
Structure (SMILES): COc1ccccc1C1(OCC2CCCCC2)SC=C(C)n2c1noc2=O (stereo unspecified)
Activity (Right cardiac atrium [17]): 22% | Activity (Left cardiac atrium [18]): 89% | Activity (Aorta [7]): 17%

EC50 (Left cardiac atrium [1]): 0.39 µM | IC50 [3]: 14.5 µM
Structure (SMILES): O=c1onc2n1-c1ccccc1SC2(OCC(F)(F)F)c1ccccc1 (stereo unspecified)
Activity (Left cardiac atrium [18]): 75% | Activity (Right cardiac atrium [14]): 13% | Activity [16]: 75% | Activity (Aorta [7]): 6%

EC50 (Left cardiac atrium [1]): 0.28 µM
Structure (SMILES): O=c1onc2n1-c1ccccc1SC2(OCC1CCCCC1)c1ccccc1 (stereo unspecified)
Activity (Left cardiac atrium [18]): 86% | Activity (Right cardiac atrium [14]): 6% | Activity (Aorta [7]): 3%

IC50 (Cytochrome P450 1A2): > 20 µM | IC50 (Cytochrome P450 2D6): > 20 µM | EC50 (Left cardiac atrium [1]): 0.23 µM | microsomal CLint at 1 µM (in vitro): 135 µL/min/mg | IC50 (Cytochrome P450 2C19): 3.6 µM | IC50 (Cytochrome P450 2C9): 11.8 µM | Stability (Liver microsome): Stable | IC50 (Cytochrome P450 3A4 [4]): > 20 µM | IC50 (Cytochrome P450 3A4 [8]): > 20 µM | half-life at 1 µM [9]: 13 min
Structure (SMILES): CCOC1(c2ccc(OC)cc2)Sc2ccccc2-n2c1noc2=O (stereo unspecified)
Activity (Right cardiac atrium [14]): 19% | Activity (Left cardiac atrium [5]): 73% | Activity (Aorta [7]): 11%

IC50 (Cytochrome P450 1A2): > 20 µM | IC50 (Cytochrome P450 2D6): 16.9 µM | EC50 (Left cardiac atrium [1]): 0.22 µM | microsomal CLint at 1 µM (in vitro): 86 µL/min/mg | IC50 (Cytochrome P450 2C19): 4.8 µM | IC50 (Cytochrome P450 2C9): > 20 µM | Stability (Liver microsome): Stable | IC50 [3]: 11.6 µM | IC50 (Cytochrome P450 3A4 [4]): > 20 µM | IC50 (Cytochrome P450 3A4 [8]): 19.1 µM | half-life at 1 µM [9]: 20 min
Structure (SMILES): CCOC1(c2ccccc2)SC=C(C)n2c1noc2=O (stereo unspecified)
Activity [2]: 89% | Activity (Left cardiac atrium [5]): 86% | Activity (Right cardiac atrium [6]): 11% | Activity (Aorta [7]): 32%

IC50 (Cytochrome P450 1A2): > 20 µM | IC50 (Cytochrome P450 2D6): > 20 µM | EC50 (Left cardiac atrium [1]): 0.21 µM | IC50 (Cytochrome P450 2C19): 6.1 µM | IC50 (Cytochrome P450 2C9): 19 µM | Stability (Liver microsome): Stable | IC50 (Cytochrome P450 3A4 [8]): > 20 µM
Structure (SMILES): CCOC1(c2ccccc2)Sc2ccccc2-n2c1noc2=O (stereo unspecified)
Activity (Right cardiac atrium [17]): 7% | Activity (Left cardiac atrium [5]): 88% | Activity (Aorta [7]): 14%

IC50 (Cytochrome P450 1A2): > 20 µM | IC50 (Cytochrome P450 2D6): 16.5 µM | EC50 (Left cardiac atrium [1]): 0.14 µM | IC50 (Cytochrome P450 2C19): 2.4 µM | IC50 (Cytochrome P450 2C9): 18.4 µM | Stability (Liver microsome): Stable | IC50 [3]: 9.82 µM | IC50 (Cytochrome P450 3A4 [4]): > 20 µM | IC50 (Cytochrome P450 3A4 [8]): > 20 µM
Structure (SMILES): CC1=CSC(OCC(F)(F)F)(c2ccccc2)c2noc(=O)n21 (stereo unspecified)
Activity (Left cardiac atrium [15]): 79% | Activity (Right cardiac atrium [14]): 6% | Activity [16]: 95% | Activity (Aorta [7]): 28%

EC50 (Left cardiac atrium [1]): 0.064 µM | IC50 [3]: 3.53 µM
Structure (SMILES): COc1cccc(C2(OC(C)C)SC=C(C)n3c2noc3=O)c1 (stereo unspecified)
Activity (Right cardiac atrium [17]): 2% | Activity (Left cardiac atrium [18]): 84% | Activity [2]: 98% | Activity (Aorta [7]): 36%
